The list is not random: actives were taken first. Their share in the collection is about 1.5%.
APJ antagonist: antagonists of human apelin receptor APJ, primary screen, CHO-K1 cells, beta-arrestin complementation, luminescence; AID 2521, 2010; P35414; 0.32% of 330,000 active; inhibition, % at 20 µM;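 active = inhibition above about 40% at 20 µM, limit read from the data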;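 also: cells challenged with 10 nM apelin-13 agonist together with compound; plate controls were apelin-13 plus DMSO wells for no effect and DMSO wells lacking apelin-13 for full effect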
EBI2 antag: EBI2 receptor antagonists, beta-arrestin recruitment, primary screen, cell-based, luminescence, 7a,25-OHC stimulation, uHTS; 7a,25-OHC stimulated; 0.81% of 360,000 active; AID 651636, 2012; inhibition, % at 5 µM; in the data active = inhibition above about 38%;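 also: enzyme fragment complementation signal reports receptor beta-arrestin coupling in cells; 0% = agonist plus DMSO wells and 100% = wells without agonist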
Target sequence (P32249 whole entry, looked up, the tested form may be a part): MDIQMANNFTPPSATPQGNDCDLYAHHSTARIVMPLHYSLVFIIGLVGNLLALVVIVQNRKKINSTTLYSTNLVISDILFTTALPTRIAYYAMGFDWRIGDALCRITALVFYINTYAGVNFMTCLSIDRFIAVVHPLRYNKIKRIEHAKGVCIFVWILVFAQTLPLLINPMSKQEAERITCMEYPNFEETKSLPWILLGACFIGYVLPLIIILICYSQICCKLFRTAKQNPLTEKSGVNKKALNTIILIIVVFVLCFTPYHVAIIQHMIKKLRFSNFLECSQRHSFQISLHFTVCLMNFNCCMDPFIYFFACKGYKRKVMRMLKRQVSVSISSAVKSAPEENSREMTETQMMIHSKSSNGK
CXCR6 block: CXCR6 receptor inhibitors, primary screen, cell-based, beta-arrestin, luminescence, CHO-K1 PathHunter, 1536-well; 0.36% of 360,000 active; AID 602244, 2012; inhibition, % at 20 µM; in the data active = inhibition above about 34%, passing the limit was not always enough;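 also: antagonist mode with CXCL16 agonist at 10 nM final; 0% = 10 nM CXCL16 with DMSO and 100% = unstimulated wells without agonist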
APJ agonist: agonists of human apelin receptor APJ, primary screen, CHO-K1 cells, PathHunter beta-arrestin, luminescence | activation, % at 20 µM | 0.11% of 330,000 active | AID 2520, 2010 | 0% DMSO wells, 100% apelin | P35414;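 active = activation more than six SD over the plate average, tested at 20 µM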;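 also: 0% = DMSO alone and 100% = apelin-13 at 10 nM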
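Incubation: overnight seeding, 90 min compound at 25 °C, 1 h detection; test system: PathHunter CHO-K1 APJ (AGTRL-1) beta-arrestin reporter cells; amount: 1000 cells/well; doses: one dose, 20 µM compound, 1% DMSO; measured by: beta-gal luminescence; measure: agonist-driven arrestin binding to APJ; benchmarks: negative DMSO alone, positive Apelin-13 at 10 nM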
CCR6 antagonist: CCR6 receptor antagonists, primary screen, cell-based, CHO-K1, luminescence, beta-arrestin, uHTS. C-C chemokine receptor type 6 (Homo sapiens), P51684. CHO-K1 CCR6 PathHunter beta-arrestin, CCL20-stimulated. inhibition, % at 20 µM. 0.49% of 340,000 active. AID 493098, 2011;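 active = compounds whose inhibition of the agonist-driven luminescence signal at 20 µM reaches about 50%, limit read from the data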;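 also: cells stimulated with CCL20 at 14 nM final; plate controls were DMSO with CCL20 for no effect and DMSO without agonist for full effect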
APJ antag conf: APJ antagonists blocking beta-arrestin recruitment, confirmation, cell-based, luminescence, single concentration, uHTS hits | AID 2766, 2010 | inhibition, % at 20 µM | antagonist mode | shares compounds with APJ antagonist | 66% of 950 active; in the data active = inhibition above about 50%
* marks the source's active call; other numbers are inactive results; . = no result shown.

SMILES	APJ antagonist	EBI2 antag	CXCR6 block	APJ agonist	CCR6 antagonist	APJ antag conf
O=C(C1=C(O)C(=O)N(CCN2CCOCC2)C1c1ccco1)c1cc2ccccc2o1 (stereo unspecified)	50*	10	26	-24	14	41
Cc1ccc(S(=O)(=O)N/N=C/c2ccc3nccnc3c2)cc1	58*	10	18	-11	56*	88*
COc1ccc(Cn2nnnc2C(c2cc(OC)ccc2OC)N2CCC(C(N)=O)CC2)cc1 (stereo unspecified)	43*	-6	-2	-1	-3	20
Cn1c(=O)cc(SCC(=O)Nc2ccc3c(c2)OCO3)c2ccccc21	45*	-3	-6	6	12	-26
CCN(CC)CC(=O)c1ccc(-c2ccccc2)cc1	94*	18	30	-19	72*	114*
C[C@H]1CN([C@@H](C)CO)C(=O)c2cccc(NS(=O)(=O)c3ccc(F)cc3)c2O[C@H]1CN(C)Cc1ccc(Cl)c(Cl)c1	8	11	8	-1	6	.
CCOc1ccc(N2C(=O)CC(Cc3ccc(Br)cc3)C2=O)cc1 (stereo unspecified)	65*	8	2	-3	-2	36
CCn1nc(C)cc1-c1nnc(Sc2ncc([N+](=O)[O-])s2)n1C	57*	25	84*	3	97*	65*
COc1ccc(Nc2ccc([N+](=O)[O-])c3nonc23)c(OC)c1	44*	17	44*	-7	60*	78*
CC(C)Oc1cccc(C(=O)NC(=S)Nc2cccnc2)c1	42*	-1	21	-5	38	50*
COC(=O)CSc1nc(C)c(Oc2ccccc2)c(=O)[nH]1	-3	-1	-15	-1	16	.
Cn1c(O)c(N=Nc2nc(-c3ccccc3)cs2)c2ccccc21	50*	26	34	-7	61*	62*
Cn1ccnc1Sc1cc(NCCCO)c([N+](=O)[O-])c2nonc12	38	-17	40	-3	23	.
CC(=O)NCc1ccc(C(=O)CN2C(=O)NC3(CCCCC3C)C2=O)s1 (stereo unspecified)	13	-5	-8	-4	8	.
Nc1nc(-c2ccc(Cl)cc2)c(N=Nc2ccc(S(=O)(=O)N3CCOCC3)cc2)s1	49*	32	51*	-4	71*	89*
COc1cc(/C=C/c2sc3ccccc3[n+]2CCCS(=O)(=O)[O-])ccc1O	51*	13	51*	-9	55*	100*
O=C(O)/C=C/c1nc(-c2ccccc2)n2ccccc12	-13	6	0	-1	2	.
Cc1cccc2cc3c(N)c(C(=O)N4CCOCC4)sc3nc12	51*	2	7	-11	23	7
N=c1c(C(=O)NC2CCCCC2)cc2c(=O)n3ccccc3nc2n1Cc1ccccc1	-18	12	22	0	8	.
Cc1cc(NC(=O)c2ccc(F)cc2F)n(-c2nc3ccccc3[nH]2)n1	43*	0	-13	-5	-2	9
CC(=O)C1=C(c2ccccc2)N(C(C)=O)n2c(C)nnc2S1	105*	35	31	-18	100*	152*
COc1ccc(N2CC(C(=O)Nc3ccccc3C(=O)NC3CC3)CC2=O)cc1 (stereo unspecified)	41*	-11	-14	1	2	7
CC1=NN(C(N)=S)C(=O)C1N=Nc1ccc(O)cc1 (stereo unspecified)	13	-3	6	-5	27	.
Cc1ccc(S(=O)(=O)N2CCN(C(=O)COC(=O)c3cccc(Cl)c3)CC2)c(C)c1	-8	33	-2	-1	12	.
O=C(NN1C(=O)/C(=C/c2ccc(O)c([N+](=O)[O-])c2)SC1=S)c1ccccc1Cl	47*	15	39*	-10	54*	69*
SMILES	APJ antagonist	EBI2 antag	CXCR6 block	APJ agonist	CCR6 antagonist	APJ antag conf
CCOc1ccc(-c2nc(N)ncc2Oc2ccccc2Br)c(O)c1	-3	29	4	-5	8	.
CCCC(C)(C)C(=O)N1CCC1(C)C(=O)NS(=O)(=O)c1ccc(Cl)cc1 (stereo unspecified)	.	-11	4	.	.	.
O=C(NCC(=O)N1CCN(c2ccccc2O)CC1)c1cccs1	-10	-7	-2	0	-24	.
CCOc1ccc(NC(=O)CSc2ccc3nnc(-c4ccccn4)n3n2)cc1	17	-5	-2	-7	7	.
COc1cc(/C=C2\SC(=S)N(C(Cc3ccccc3)C(=O)O)C2=O)ccc1O (stereo unspecified)	48*	-7	26	-7	30	82*
Cc1ccsc1-c1cc2nc(NCCCN(C)C)n(C)c(=O)c2s1	.	-14	6	.	.	.
O=C(NC(=S)Nc1ccc(Oc2ccccc2)cc1)c1ccc(Cl)cc1	16	-7	28	0	46	.
CCCCCCc1cc2cc(-c3nnc(-c4ccccc4OC)o3)c(=O)oc2cc1O	-76	-19	-72	-2	-90	.
CC1=NN(C(N)=S)C(=O)C1N=Nc1ccc([N+](=O)[O-])cc1 (stereo unspecified)	50*	7	46*	-10	75*	81*
CC(C)c1nc(C#N)c(NN)o1	42*	-1	19	-11	33	66*
C/C(=N\Nc1nc2ccccc2nc1C)c1ccccc1O	13	7	3	-1	13	.
CC[N+](CC)(CC#Cc1ccccc1)CC(=O)c1ccc(Cl)cc1	77*	0	23	-4	69*	22
CCOC(=O)Nc1sc(C)c(C)c1C(N)=O	13	0	2	0	-10	.
COc1ccc(C)cc1NC(=O)COC(=O)C1CC1	41*	-1	-2	7	5	13
CCOc1ccc(-c2n[nH]c(C)c2Oc2ccc(OC)cc2)c(O)c1	30	10	9	-4	12	.
O=c1cc2oc3cc(O)c(O)cc3c(-c3ccccc3[N+](=O)[O-])c-2cc1O	61*	10	58*	-11	78*	105*
N#Cc1ccc(COC(=O)c2ccccn2)cc1	-2	.	.	-3	.	.
O=C1CC(C(=O)N2CCc3ccccc32)CN1c1cccc(C(F)(F)F)c1 (stereo unspecified)	4	2	2	-3	-3	.
Cc1cc(=O)n2nc(N3CCCC(C(=O)NCc4ccco4)C3)sc2n1 (stereo unspecified)	50*	5	5	-4	-2	16
O=C(Nc1nc(-c2ccccn2)cs1)c1cc(Cl)ccc1[N+](=O)[O-]	72*	40*	59*	-8	77*	97*
CCOC(=O)C1=CC[C@@H](c2cc3cc(OC)ccc3n2C)N(S(=O)(=O)c2ccc(C)cc2)[C@H]1C(=O)OCC	0	5	1	-2	15	.
Clc1cc2nc[nH]c2cc1Cl	-9	-3	-16	1	-4	.
CC(=O)N1CCN(C(=O)c2cc3ccccc3o2)CC1	-4	6	-13	0	5	.

Source: PubChem (Sanford-Burnham Center for Chemical Genomics)
